From ChEMBL document CHEMBL1938297, “Synthesis, radiofluorination and pharmacological evaluation of a fluoromethyl spirocyclic PET tracer for central σ1 receptors and comparison with fluoroalkyl homologs” (Bioorg Med Chem, 2012)

Columns and labels:
Cerebellum [1] = experiment: Biodistribution in CD1 mouse cerebellum in brain saggital section at 24 MBq, iv at 45 mins by autoradiography; type: ADME, organism-based; details: in vivo, 0.75 h
Procedure, shortened: (§1)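 Female CD-1 mouse given [18F]1 (24 MBq) i.v. and sacrificed at 45 min. Brain hemispheres frozen in isopentane (−35 °C), cut into 12 µm sagittal cryosections, thaw-mounted, air-dried and exposed to 18F-sensitive storage phosphor screens. Anterior olfactory bulb served as nontarget region for target-to-nontarget ratios.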

Brain [2] = experiment: Biodistribution in CD1 mouse brain at 300 kBq, iv after 30 mins by gamma counting; type: ADME, organism-based; details: in vivo, 0.5 h
Procedure, shortened: (§2)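 Female CD-1 mice received [18F]1 (300 kBq) i.v.; 3–6 animals per time point anesthetized at 5, 30, 60 or 120 min p.i., blood and urine collected, animals euthanized by cervical dislocation, organs dissected and weighed. Radioactivity counted in a calibrated gamma counter; % ID/g = tissue counts / initial dose counts / tissue weight; means with SD.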

[3] = Biodistribution in CD1 mouse intestinal content at 300 kBq, iv after 30 mins by gamma counting; type: ADME, organism-based, Intestine; details: in vivo, 0.5 h
Procedure, shortened: (§3)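 Female CD-1 mice received the 18F tracer iv at 300 kBq in 0.9% NaCl containing 5% ethanol; 3–6 animals per time point (5, 30, 60, 120 min p.i.). Animals anaesthetized, blood and urine collected, killed by cervical luxation, organs dissected and weighed, counted in calibrated gamma counter. %ID/g = tissue counts / initial dose counts / tissue weight; mean with SD.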

Cerebellum [4] = experiment: Biodistribution in CD1 mouse cerebellum at 300 kBq, iv after 5 mins by gamma counting; type: ADME, organism-based; details: in vivo; procedure, shortened: as §2
Pancreas = experiment: Biodistribution in CD1 mouse pancreas at 300 kBq, iv after 60 mins by gamma counting; type: ADME, organism-based; details: in vivo, 1 h; procedure, shortened: as §3
Stomach = experiment: Biodistribution in CD1 mouse stomach at 300 kBq, iv after 120 mins by gamma counting; type: ADME, organism-based; details: in vivo, 2 h; procedure, shortened: as §3
Femur [5] = experiment: Biodistribution in CD1 mouse femur at 300 kBq, iv after 5 mins by gamma counting; type: ADME, organism-based; details: in vivo; procedure, shortened: as §2
[6] = Biodistribution in CD1 mouse intestinal content at 300 kBq, iv after 60 mins by gamma counting; type: ADME, organism-based, Intestine; details: in vivo, 1 h; procedure, shortened: as §3
Muscle tissue [7] = experiment: Biodistribution in CD1 mouse muscle at 300 kBq, iv after 120 mins by gamma counting; type: ADME, organism-based; details: in vivo, 2 h; procedure, shortened: as §3
Lung [8] = experiment: Biodistribution in CD1 mouse lung at 300 kBq, iv after 120 mins by gamma counting; type: ADME, organism-based; details: in vivo, 2 h; procedure, shortened: as §3
Femur [9] = experiment: Biodistribution in CD1 mouse flushed femur at 300 kBq, iv after 5 mins by gamma counting; type: ADME, organism-based; details: in vivo; procedure, shortened: as §2
Femur [10] = experiment: Biodistribution in CD1 mouse femur at 300 kBq, iv after 30 mins by gamma counting; type: ADME, organism-based; details: in vivo, 0.5 h; procedure, shortened: as §2
Muscle tissue [11] = experiment: Biodistribution in CD1 mouse muscle at 300 kBq, iv after 60 mins by gamma counting; type: ADME, organism-based; details: in vivo, 1 h; procedure, shortened: as §3
[12] = Chemical stability of the compound in 0.9% NaCl solution at pH 7.2 assessed as compound remaining after 2 hrs by radio-HPLC/TLC analysis; type: physicochemical; details: read-out: Stability
Procedure, shortened: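 Radiotracer incubated 120 min at 40 °C in 0.9% NaCl (pH 7.2), phosphate-saline (0.1 M sodium phosphate, 0.15 M NaCl, pH 7.2) or 0.01 M TRIS–HCl (pH 7.4 at 21 °C). Aliquots were taken at set times and analysed by radio-TLC on silica and by gradient radio-HPLC on RP-18 (MeCN/20 mM ammonium acetate, 254 nm), giving % unchanged tracer; n = 2.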

Mus musculus [13] = experiment: Biodistribution in CD1 mouse small intestine at 300 kBq, iv after 5 mins by gamma counting; type: ADME, organism-based; details: in vivo; procedure, shortened: as §3
Mus musculus [14] = experiment: Biodistribution in CD1 mouse eye at 300 kBq, iv after 120 mins by gamma counting; type: ADME, organism-based; details: in vivo, 2 h; procedure, shortened: as §2
Brain [15] = experiment: Drug metabolism in CD1 mouse brain homogenates assessed as radiometabolites at 191 MBq, iv after 30 mins by radio-HPLC/TLC analysis; type: ADME, organism-based; details: in vivo, 0.5 h
Procedure, shortened: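 Female CD-1 mice were injected with the radiotracer via the tail vein and killed at 30 or 60 min p.i. Whole brains (n = 2 per time) were homogenised in 50 mM TRIS–HCl pH 7.4 at 4 °C and extracted twice with ice-cold acetonitrile. Concentrated extracts were analysed by radio-HPLC and radio-TLC to give % parent versus radiometabolites.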

Mus musculus [16] = experiment: Biodistribution in CD1 mouse large intestine at 300 kBq, iv after 60 mins by gamma counting; type: ADME, organism-based; details: in vivo, 1 h; procedure, shortened: as §3
Heart [17] = experiment: Biodistribution in CD1 mouse heart at 300 kBq, iv after 60 mins by gamma counting; type: ADME, organism-based; details: in vivo, 1 h; procedure, shortened: as §3
Mus musculus [18] = experiment: Biodistribution in CD1 mouse adrenals at 300 kBq, iv after 30 mins by gamma counting; type: ADME, organism-based, Adrenal gland; details: in vivo, 0.5 h; procedure, shortened: as §2
Heart [19] = experiment: Biodistribution in CD1 mouse heart at 300 kBq, iv after 120 mins by gamma counting; type: ADME, organism-based; details: in vivo, 2 h; procedure, shortened: as §3
Mus musculus [20] = experiment: Biodistribution in CD1 mouse eye at 300 kBq, iv after 60 mins by gamma counting; type: ADME, organism-based; details: in vivo, 1 h; procedure, shortened: as §2
Mus musculus [21] = experiment: Biodistribution in CD1 mouse small intestine at 300 kBq, iv after 60 mins by gamma counting; type: ADME, organism-based; details: in vivo, 1 h; procedure, shortened: as §3
Mus musculus [22] = experiment: Biodistribution in CD1 mouse dorsomedial hyphalmus in brain saggital section at 24 MBq, iv at 45 mins by autoradiography; type: ADME, organism-based; details: in vivo, 0.75 h; procedure, shortened: as §1
Mus musculus [23] = experiment: Biodistribution in CD1 mouse large intestine at 300 kBq, iv after 120 mins by gamma counting; type: ADME, organism-based; details: in vivo, 2 h; procedure, shortened: as §3
Lung [24] = experiment: Biodistribution in CD1 mouse lung at 300 kBq, iv after 5 mins by gamma counting; type: ADME, organism-based; details: in vivo; procedure, shortened: as §3
[25] = Biodistribution in CD1 mouse intestinal content at 300 kBq, iv after 5 mins by gamma counting; type: ADME, organism-based, Intestine; details: in vivo; procedure, shortened: as §3
[26] = Ratio of biodistribution in anterior olfactory bulb to facial nucleus in brain saggital section of CD1 mouse at 24 MBq, iv after 45 mins; type: ADME, organism-based; details: in vivo, 0.75 h
Procedure, shortened: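 Female CD-1 mouse given 24 MBq radiotracer i.v. and killed at 45 min. The brain hemispheres were frozen in isopentane (−35 °C), cut into 12 µm sagittal cryosections and exposed to 18F-sensitive phosphor screens. Regional uptake was expressed as a target-to-nontarget ratio, with the anterior olfactory bulb as the nontarget reference.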

[27] = Biodistribution in CD1 mouse intestinal content at 300 kBq, iv after 120 mins by gamma counting; type: ADME, organism-based, Intestine; details: in vivo, 2 h; procedure, shortened: as §3
Mus musculus [28] = experiment: Biodistribution in CD1 mouse fat at 300 kBq, iv after 5 mins by gamma counting; type: ADME, organism-based, Adipose tissue; details: in vivo; procedure, shortened: as §2
Mus musculus [29] = experiment: Biodistribution in CD1 mouse large intestine at 300 kBq, iv after 30 mins by gamma counting; type: ADME, organism-based; details: in vivo, 0.5 h; procedure, shortened: as §3
[30] = Biodistribution in CD1 mouse urine at 300 kBq, iv after 30 mins by gamma counting; type: ADME, organism-based; details: in vivo, 0.5 h
Procedure, shortened: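 Female CD-1 mice received 300 kBq of the radiotracer i.v.; 3–6 animals per time point were anaesthetised at 5, 30, 60 or 120 min p.i. Blood and urine were collected, animals were killed by cervical dislocation, and organs were dissected and weighed. Activity was counted in a calibrated gamma counter and expressed as % injected dose per g wet tissue, mean with SD.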

Mus musculus [31] = experiment: Biodistribution in CD1 mouse eye at 300 kBq, iv after 30 mins by gamma counting; type: ADME, organism-based; details: in vivo, 0.5 h; procedure, shortened: as §2
Brain [32] = experiment: Biodistribution in CD1 mouse brain at 300 kBq, iv after 120 mins by gamma counting; type: ADME, organism-based; details: in vivo, 2 h; procedure, shortened: as §2
Urinary bladder = experiment: Biodistribution in CD1 mouse bladder at 300 kBq, iv after 60 mins by gamma counting; type: ADME, organism-based; details: in vivo, 1 h; procedure, shortened: as §2

For `[18F]CC1OC2(CCN(Cc3ccccc3)CC2)c2ccccc21` (stereo not given), which Drug uptake (Cerebellum [1]) is on record?
The Drug uptake was “Active”.

And the Drug uptake (Brain [2])?
The Drug uptake was 4.56 % ID/g.

What about the Drug uptake [3] of the same molecule?
Its Drug uptake is 0.4 % ID/g.

And the Drug uptake (Cerebellum [4])?
Its Drug uptake is 8.2 % ID/g.

What about the Drug uptake (Pancreas) of the same molecule?
Its Drug uptake is 9.27 % ID/g.

What about the Drug uptake (Stomach) of the same molecule?
The Drug uptake was 1.9 % ID/g.

And the Drug uptake (Femur [5])?
Its Drug uptake is 2.32 % ID/g.

What about the Drug uptake [6] of the same molecule?
The Drug uptake was 0.32 % ID/g.

What about the Drug uptake (Muscle tissue [7]) of the same molecule?
Its Drug uptake is 1.16 % ID/g.

What about the Drug uptake (Lung [8]) of the same molecule?
Its Drug uptake is 6.82 % ID/g.

And the Drug uptake (Femur [9])?
Its Drug uptake is 2.09 % ID/g.

And the Drug uptake (Femur [10])?
The Drug uptake was 4.34 % ID/g.

What about the Drug uptake (Muscle tissue [11]) of the same molecule?
The Drug uptake was 0.97 % ID/g.

And the remaining at 2 h [12]?
Its remaining at 2 h is 96.9%.

What about the Drug uptake (Mus musculus [13]) of the same molecule?
Its Drug uptake is 19.78 % ID/g.

What about the Drug uptake (Mus musculus [14]) of the same molecule?
The Drug uptake was 1.53 % ID/g.

What about the Drug metabolism (Brain [15]) of the same molecule?
The Drug metabolism was “Active”.

What about the Drug uptake (Mus musculus [16]) of the same molecule?
The Drug uptake was 0.92 % ID/g.

What about the Drug uptake (Heart [17]) of the same molecule?
The Drug uptake was 2.96 % ID/g.

And the Drug uptake (Mus musculus [18])?
Its Drug uptake is 13.39 % ID/g.

What about the Drug uptake (Heart [19]) of the same molecule?
Its Drug uptake is 3.05 % ID/g.

And the Drug uptake (Mus musculus [20])?
Its Drug uptake is 0.87 % ID/g.

What about the Drug uptake (Mus musculus [21]) of the same molecule?
The Drug uptake was 23.46 % ID/g.

What about the Drug uptake (Mus musculus [22]) of the same molecule?
The Drug uptake was “Active”.

What about the Drug uptake (Mus musculus [23]) of the same molecule?
Its Drug uptake is 1.46 % ID/g.

What about the Drug uptake (Lung [24]) of the same molecule?
Its Drug uptake is 18.01 % ID/g.

What about the Drug uptake [25] of the same molecule?
The Drug uptake was 0.39 % ID/g.

And the Ratio [26]?
The Ratio was 1.34.

What about the Drug uptake [27] of the same molecule?
The Drug uptake was 1.96 % ID/g.

What about the Drug uptake (Mus musculus [28]) of the same molecule?
Its Drug uptake is 1.12 % ID/g.

What about the Drug uptake (Mus musculus [29]) of the same molecule?
Its Drug uptake is 1.28 % ID/g.

What about the Drug uptake [30] of the same molecule?
Its Drug uptake is 46.35 % ID/g.

And the Drug uptake (Mus musculus [31])?
Its Drug uptake is 2 % ID/g.

And the Drug uptake (Brain [32])?
Its Drug uptake is 2.7 % ID/g.

What about the Drug uptake (Urinary bladder) of the same molecule?
Its Drug uptake is 1.42 % ID/g.
